Experimental data of several laboratories.
PTGS2: Prostaglandin G/H synthase 2 (PTGS2, Homo sapiens, UniProt P35354)
Rock2: Rho-associated protein kinase 2 (Rock2, Rattus norvegicus, UniProt Q62868)
SIGMAR1: Sigma non-opioid intracellular receptor 1 (SIGMAR1, Cavia porcellus, UniProt Q60492)
NPY2R: Neuropeptide Y receptor type 2 (NPY2R, Homo sapiens, UniProt P49146)

With `CN(C)C1CCN(CC#Cc2nn(C3CCCC3)c3nc(NCc4ccccc4)ncc23)C1` (stereo not shown) the inhibition was 4% (Ribosomal protein S6 kinase beta-1 (RPS6KB1, Homo sapiens, UniProt P23443); enzyme activity, inhibitor, FRET; 1 µM).
`Oc1ccc2ccccc2n1` gave an inhibition of 84% (Serum paraoxonase/arylesterase 1 (PON1, Homo sapiens, UniProt P27169); enzyme activity, inhibitor; 20 µM).
The inhibition of `C=C[C@@]1(C)C=C2CC[C@@H]3[C@](C)(CCC[C@@]3(C)C(=O)O)[C@H]2CC1` is reported as 15.2% (PTGS2; enzyme activity, inhibitor; 0.98 µg/mL).
`CNC(=O)c1cc(Oc2ccc(NC(=O)Nc3ccc(Cl)c(C(F)(F)F)c3)cc2)ccn1` has an inhibition of 17% (Rock2; enzyme activity, inhibitor; 0.3 µM).
The inhibition of `CNC(=O)[C@@]12C[C@@H]1[C@@H](n1cnc3c(NC)nc(C#Cc4ccc(Cl)s4)nc31)[C@H](O)[C@@H]2O` is reported as 60 to 70% (SIGMAR1; ligand displacement, radioligand; 10 µM).
With `O=C1N=C(N2CCCCN2)S/C1=C\c1ccc(F)cc1O` the inhibition was < 10% (NPY2R; ligand displacement, radioligand; 10 µM).
The inhibition of `O=C(Nc1ccc(S(=O)(=O)N2CCC(Cl)CC2)cc1)c1ccc([N+](=O)[O-])o1` is reported as 4% (NPY2R; ligand displacement, radioligand; 10 µM).
For `CCN1CCN(Cc2ccc(NC(=O)c3ccc(C)c(Oc4ccnc5[nH]ccc45)c3)cc2C(F)(F)F)CC1`, the inhibition was -35.5% (Inositol-tetrakisphosphate 1-kinase (Homo sapiens, UniProt Q13572); target engagement in cells, inhibitor, chemoproteomics; Huh-7; 10 µM).
`COc1ccc(-c2cc(=O)c3c(O)cc(O[C@@H]4O[C@H](CO)[C@@H](O)[C@H](O)[C@H]4O)cc3o2)cc1O` has an inhibition of 100% (PTGS2; enzyme activity, inhibitor; 7.81 µg/mL).
`Nc1ncnc2c1ncn2[C@@H]1O[C@H](CSCCNC(=O)NCc2ccccc2)[C@@H](O)[C@H]1O` gave an inhibition of > 75% (Protein arginine N-methyltransferase 7 (PRMT7, Homo sapiens, UniProt Q9NVM4); enzyme activity, inhibitor, radiometric; 10 µM).
The inhibition of `O=c1cc(-c2ccc(O)c(O)c2)oc2cc(O)cc(O)c12` is reported as 45% (PTGS2; enzyme activity, inhibitor; 0.49 µg/mL).
For `O=C(c1ccc(Cl)cc1)N(Cc1ccccc1)C1CCCCC1`, the inhibition was -7.8% (Muscarinic acetylcholine receptor M3 (CHRM3, Homo sapiens, UniProt P20309); cell-free assay; 10 µM).
For `COc1cc2c(cc1OC)CN(C(C)CCc1ccc(O)cc1)CC2` (stereo not shown), the inhibition was 34% (SIGMAR1; ligand displacement, radioligand; 0.1 µM).
The inhibition of `COc1cc(-c2cc(=O)c3c(O)cc(O)cc3o2)ccc1O` is reported as 58.6% (PTGS2; enzyme activity, inhibitor; 7.81 µg/mL).
For `O=C(c1ccc(F)cc1)N(Cc1ccccc1)C1CCCCC1`, the inhibition was -14% (NPY2R; cell-free assay; 10 µM).
The inhibition of `Cc1ccc(Nc2nccc(N(C)c3ccc4c(C)n(C)nc4c3)n2)cc1S(N)(=O)=O` is reported as 29% (Rock2; enzyme activity, inhibitor; 10 µM).
